Measured values: ChEMBL document CHEMBL1255528, “Chemical investigation of drug-like compounds from the Australian tree, Neolitseadealbata” (Bioorg Med Chem Lett, 2010)
Where a name gives a salt, the structure may show the parent alone.

Assays:
[1] = Cytotoxicity against HEK cells at 100 uM after 72 hrs by alamar blue assay; type: cell-based, HEK293; conditions: human; for cytotoxicity at 72 h, 100 µM: HEK cells, read-out: INH
In short: (§1)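 Non-cancer human cell lines, human embryonic kidney 293 (HEK 293) and neonatal foreskin fibroblasts (NFF), screened in parallel with a panel of five cancer lines. Growth inhibition is reported as percent inhibition at a single test concentration of 100.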

NFF [2] = assay: (§2) Cytotoxicity against human NFF at 100 uM after 72 hrs by alamar blue assay; type: cell-based; conditions: nff, 72 h, 100 µM; in short: as §1
A549 = assay: Cytotoxicity against human A549 cells after 72 hrs by alamar blue assay; type: functional, cell-based; conditions: A549, 72 h
In short: (§3)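 Screened across a human panel: A549 lung adenocarcinoma, HeLa cervical adenocarcinoma, MCF-7 breast, LNCaP and PC3 prostate, plus non-cancer HEK 293 embryonic kidney and NFF neonatal foreskin fibroblasts. IC50 reported as mean ± SD of two independent experiments.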

MCF7 [3] = assay: Cytotoxicity against human MCF7 cells after 72 hrs by alamar blue assay; type: functional, cell-based; conditions: MCF7, 72 h; in short: as §3
[4] = Cytotoxicity against HEK cells after 72 hrs by alamar blue assay; type: cell-based; conditions: Homo sapiens, HEK293, 72 h; in short: as §3
HeLa = assay: Cytotoxicity against human HeLa cells after 72 hrs by alamar blue assay; type: functional, cell-based; in short: as §3
NFF [5] = assay: Cytotoxicity against human NFF after 72 hrs by alamar blue assay; type: cell-based; in short: as §3
LNCaP = assay: Cytotoxicity against human LNCAP cells after 72 hrs by alamar blue assay; type: functional, cell-based; in short: as §3
PC-3 = assay: Cytotoxicity against human PC3 cells after 72 hrs by alamar blue assay; type: functional, cell-based; conditions: PC-3, 72 h; in short: as §3
MCF7 [6] = assay: Cytotoxicity against human MCF7 cells at 100 uM after 72 hrs by alamar blue assay; type: functional; conditions: MCF7, 72 h
In short: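 Single-concentration screen on MCF-7 breast cancer cells within the same human cell-line panel. Percent growth inhibition calculated at the one test concentration rather than as an IC50.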

[7] = as §2; type: cell-based; conditions: NFF cells, read-out: INH; in short: as §1

Row | SMILES | inhibition (INH) ([1]; hek293, 72 h, 100 µM, 72 h) [%] | inhibition (INH) (NFF [2]) [%] | IC50 (A549) [µM] | IC50 (MCF7 [3]) [µM] | IC50 [4] [µM] | IC50 (HeLa) [µM] | IC50 (NFF [5]) [µM] | IC50 (LNCaP) [µM] | IC50 (PC-3) [µM] | cytotoxicity at 72 h, 100 µM [1] [%] | inhibition at 100 µM (MCF7 [6]) [%] | cytotoxicity at 72 h, 100 µM [7] [%]
1 | C[N@@+]1([O-])CCc2cc3c(c4c2[C@H]1Cc1ccccc1-4)OCO3.O=C(O)C(F)(F)F (stereo in doubt; 4) | 49 | 66 |  |  |  |  |  |  |  |  |  | 
2 | COc1ccc2c(c1O)[C@H](Cc1ccc(O)cc1)NCC2 |  |  | > 100 | > 100 | > 100 | > 100 | > 100 | > 100 | > 100 |  |  | 
3 | COc1cc2c(cc1O)C[C@@H]1NCCc3cc4c(c-2c31)OCO4 |  |  | 16 |  |  | 28.1 | > 100 | 27.4 | 36.4 | 55 | 52 | 
4 | CN1CCc2cc3c(c4c2[C@H]1Cc1ccccc1-4)OCO3 |  |  | 3.4 | 17.7 | 15.9 | 16.6 | 15.2 | 12.7 | 7.7 |  |  | 
5 | C[N@@+]1([O-])CCc2cc3c(c4c2[C@H]1Cc1ccccc1-4)OCO3 (stereo in doubt; 3) |  |  | > 100 | > 100 |  | > 100 |  | > 100 | > 100 | 61 |  | 83
6 | CC(=O)O[C@H]1C(=O)[C@@]2(C)[C@H]([C@H](OC(=O)c3ccccc3)[C@]3(O)C[C@H](OC(=O)[C@H](O)[C@@H](NC(=O)c4ccccc4)c4ccccc4)C(C)=C1C3(C)C)[C@]1(OC(C)=O)CO[C@@H]1C[C@@H]2O [PACLITAXEL] |  |  | 0.0038 | 0.0044 | 0.0039 | 0.0089 | 0.0047 |  |  |  |  | 
7 | CC[C@]1(O)C[C@H]2CN(CCc3c([nH]c4ccccc34)[C@@](C(=O)OC)(c3cc4c(cc3OC)N(C=O)[C@H]3[C@@](O)(C(=O)OC)[C@H](OC(C)=O)[C@]5(CC)C=CCN6CC[C@]43[C@@H]65)C2)C1 [VINCRISTINE SULFATE] |  |  |  |  |  |  |  | 0.0029 | 0.011 |  |  | 
8 | COc1ccc2c(c1O)[C@H](Cc1ccc(O)cc1)N(C)CC2 |  |  | > 100 | > 100 | > 100 | > 100 | > 100 | > 100 | > 100 |  |  | 
9 | COc1cc2c(cc1O)C[C@@H]1NCCc3cc(O)c(OC)c-2c31 |  |  | > 100 | > 100 | > 100 | > 100 | > 100 | > 100 | > 100 |  |  | 
10 | Oc1ccc2c(c1)-c1c3c(cc4c1[C@@H](C2)NCC4)OCO3 |  |  | 28.2 | 27.4 | 59.7 | 4 | 42.6 | 13.8 | 23 |  |  | 
11 | COc1cc2c(cc1O)C[C@H]1c3c(cc(O)c(OC)c3-2)CCN1C |  |  | > 100 | > 100 | > 100 | > 100 | > 100 | > 100 | > 100 |  |  | 
